Reference: ChEMBL document CHEMBL5107952, “Synthesis of low-molecular weight fucoidan derivatives and their binding abilities to SARS-CoV-2 spike proteins” (RSC Med Chem, 2021)

Experiments:
Assay type in all cases: cell-based, Severe acute respiratory syndrome coronavirus 2
[1] = (§1) Competitive inhibition of biotinylated heparin binding to His-tagged SARS-COV-2 B.1.351 variant recombinant spike glycoprotein D80A/D215G/K417N/E484K/N501Y/D614G/A701V mutant expressed in Expi293F cells incubated for 120 sec by biolayer interferometry streptavidin sensor based assay
How it was run: (§2)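 Same heparin-competition BLI format with variant S proteins (B.1.1.7, B.1.351, P.1). Biotinylated heparin sat on streptavidin sensors, and S protein (1 μM) was in TBS (20 mM Tris, pH 7.4, 0.02% BSA). Bound (%) was read from the BLI signal. IC50 was fitted and converted to Ki via Cheng–Prusoff.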

[2] = as §1, with “B.1.1.7” for “B.1.351”, “del69-70/del144/N501Y/A570D/D614G/P681H/T716I/S982A/D1118H” for “D80A/D215G/K417N/E484K/N501Y/D614G/A701V”; how it was run: as §2
[3] = (§3) Competitive inhibition of biotinylated heparin binding to His-tagged SARS-COV-2 P.1 variant recombinant spike glycoprotein L18F/T20N/P26S/D138Y/R190S/K417T/E484K/N501Y/H655Y/T1027I mutant expressed in Expi293F cells incubated for 300 sec by biolayer interferometry streptavidin sensor based assay; how it was run: as §2
[4] = Competitive inhibition of biotinylated heparin binding to His-tagged SARS-COV-2 B.1.1.7 variant recombinant spike glycoprotein del69-70/del144/N501Y/A570D/D614G/P681H/T716I/S982A/D1118H mutant expressed in Expi293F cells assessed as inhibition constant incubated for 120 sec by biolayer interferometry streptavidin sensor based assay; how it was run: as §2
[5] = as §1, with “cells assessed as inhibition constant” for “cells”; how it was run: as §2
[6] = as §3, with “cells assessed as inhibition constant” for “cells”; how it was run: as §2

CCCCCCCCO[C@H]1O[C@@H](C)[C@@H](O[C@@H]2O[C@@H](C)[C@@H](O[C@@H]3O[C@@H](C)[C@@H](O[C@@H]4O[C@@H](C)[C@@H](OS(=O)(=O)O)[C@@H](OS(=O)(=O)O)[C@@H]4OS(=O)(=O)O)[C@@H](OS(=O)(=O)O)[C@@H]3OS(=O)(=O)O)[C@@H](OS(=O)(=O)O)[C@@H]2OS(=O)(=O)O)[C@@H](OS(=O)(=O)O)[C@@H]1OS(=O)(=O)O
IC50 [1]: 85.9 µM | IC50 [2]: 35 µM | IC50 [3]: 65.6 µM | Ki [4]: 10.1 µM | Ki [5]: 6.67 µM | Ki [6]: 6.98 µM
